# In ChEMBL document CHEMBL1649165, “Activity profile in vitro of micafungin against Spanish clinical isolates of common and emerging species of yeasts and molds” (2009):
# Key:
# Type in all cases: functional
# [1] = system: Scedosporium apiospermum; test: Antimicrobial activity against Scedosporium apiospermum by broth microdilution method
# Outline: (§1)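 Filamentous fungus clinical isolates tested by the AFST-EUCAST reference broth microdilution method for moulds. For echinocandins, the endpoint was the minimum effective concentration: the lowest drug concentration giving aberrant hyphal growth, read with an inverted microscope.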
# [2] = system: Lecythophora hoffmannii; test: Antimicrobial activity against Lecythophora hoffmannii by broth microdilution method; settings: Coniochaeta hoffmannii; outline: as §1
# [3] = system: Fusarium verticillioides; test: Antimicrobial activity against Fusarium verticillioides by broth microdilution method; outline: as §1
# [4] = system: Fusarium proliferatum; test: Antimicrobial activity against Fusarium proliferatum by broth microdilution method
# Outline: (§2)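 Clinical mould isolates, tested by broth microdilution using the AFST-EUCAST reference method for filamentous fungi. For echinocandins, the endpoint was the minimum effective concentration: the lowest drug concentration giving aberrant hyphal growth, read with an inverted microscope.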
# [5] = system: Candida metapsilosis; test: Antimicrobial activity against Candida metapsilosis by broth microdilution method; settings: Lodderomyces metapsilosis
# Outline: (§3)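 Clinical isolates from human patients, tested by broth microdilution using the AFST-EUCAST reference procedure for fermentative yeasts. The MIC was read per that reference method.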
# [6] = system: Wickerhamomyces anomalus; test: Antimicrobial activity against Candida pelliculosa by broth microdilution method; settings: Hansenula anomala; outline: as §3
# [7] = system: Yarrowia lipolytica; test: Antimicrobial activity against Yarrowia lipolytica by broth microdilution method
# [8] = system: Scopulariopsis brevicaulis; test: Antimicrobial activity against Scopulariopsis brevicaulis by broth microdilution method; outline: as §1
# [9] = system: Exophiala dermatitidis; test: Antimicrobial activity against Exophiala dermatitidis by broth microdilution method
# [10] = system: Trichosporon; test: Antimicrobial activity against Trichosporon spp. by broth microdilution method
# Outline: (§4)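 Nonfermentative yeast clinical isolates (Rhodotorula, Trichosporon) tested by broth microdilution. The EUCAST yeast recommendations were followed strictly, with one minor modification to improve growth. MIC was read as the endpoint.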
# [11] = system: Mucor; test: Antimicrobial activity against Mucor spp.by broth microdilution method; outline: as §1
# [12] = system: Paecilomyces lilacinus; test: Antimicrobial activity against Paecilomyces lilacinus by broth microdilution method; settings: Purpureocillium lilacinum; outline: as §1
# [13] = system: Kluyveromyces marxianus; test: Antimicrobial activity against Candida kefyr by broth microdilution method; outline: as §3
# [14] = system: Rhizomucor; test: Antimicrobial activity against Rhizomucor spp.by broth microdilution method; outline: as §1
# [15] = system: Aureobasidium pullulans; test: Antimicrobial activity against Aureobasidium pullulans by broth microdilution method
# [16] = system: Aspergillus sydowii; test: Antimicrobial activity against Aspergillus sydowii by broth microdilution method; outline: as §2
# [17] = system: Trichosporon domesticum; test: Antimicrobial activity against Trichosporon mycotoxinivorans by broth microdilution method; settings: Apiotrichum domesticum
# Outline: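 Spanish human clinical isolates were tested as nonfermentative yeasts by broth microdilution. The method strictly followed the EUCAST recommendations, with a minor modification to improve growth, and the read-out was the MIC.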
# [18] = system: Aspergillus terreus; test: Antimicrobial activity against Aspergillus terreus by broth microdilution method; outline: as §2
# [19] = system: [Candida] intermedia; test: Antimicrobial activity against Candida intermedia by broth microdilution method; settings: Sungouiella intermedia; outline: as §3
# [20] = system: Aspergillus glaucus; test: Antimicrobial activity against Aspergillus glaucus by broth microdilution method; outline: as §2
# [21] = system: Aspergillus niger; test: Antimicrobial activity against Aspergillus niger by broth microdilution method; outline: as §2
# [22] = system: Aspergillus nidulans; test: Antimicrobial activity against Aspergillus nidulans by broth microdilution method; outline: as §2
# [23] = system: Candida albicans; test: Antimicrobial activity against Candida albicans by broth microdilution method; outline: as §3
# [24] = system: Candida tropicalis; test: Antimicrobial activity against Candida tropicalis by broth microdilution method; outline: as §3
# [25] = system: Penicillium; test: Antimicrobial activity against Penicillium spp. by broth microdilution method; outline: as §1
# [26] = system: Trichosporon dermatis; test: Antimicrobial activity against Trichosporon dermatis by broth microdilution method; settings: Cutaneotrichosporon dermatis; outline: as §4
# [27] = system: Aspergillus flavus; test: Antimicrobial activity against Aspergillus flavus by broth microdilution method; outline: as §2
# [28] = system: Saksenaea vasiformis; test: Antimicrobial activity against Saksenaea vasiformis by broth microdilution method; outline: as §1
# [29] = system: Rhodotorula glutinis; test: Antimicrobial activity against Rhodotorula glutinis by broth microdilution method; outline: as §4
# [30] = system: Aspergillus ochraceus; test: Antimicrobial activity against Aspergillus ochraceus by broth microdilution method; outline: as §2
# [31] = system: Saccharomyces cerevisiae; test: Antimicrobial activity against Saccharomyces cerevisiae by broth microdilution method
# [32] = system: Trichoderma; test: Antimicrobial activity against Trichoderma spp. by broth microdilution method; outline: as §1
# [33] = system: Pichia norvegensis; test: Antimicrobial activity against Candida norvegensis by broth microdilution method; outline: as §3
# [34] = system: Alternaria alternata; test: Antimicrobial activity against Alternaria alternata by broth microdilution method; outline: as §2
# [35] = system: Beauveria bassiana; test: Antimicrobial activity against Beauveria bassiana by broth microdilution method; outline: as §2
# [36] = system: Hortaea werneckii; test: Antimicrobial activity against Hortaea werneckii by broth microdilution method
# [37] = system: Phialemonium curvatum; test: Antimicrobial activity against Phialemonium curvatum by broth microdilution method; settings: Thyridium curvatum; outline: as §1
# [38] = system: Fusarium oxysporum; test: Antimicrobial activity against Fusarium oxysporum by broth microdilution method; outline: as §2
# [39] = Antimicrobial activity against Rhizopus microsporus by broth microdilution method; outline: as §1
# [40] = system: Nakaseomyces glabratus; test: Antimicrobial activity against Candida glabrata by broth microdilution method; outline: as §3
# [41] = system: Aspergillus versicolor; test: Antimicrobial activity against Aspergillus versicolor by broth microdilution method; outline: as §2
# [42] = system: Lewia infectoria; test: Antimicrobial activity against Alternaria infectoria by broth microdilution method; outline: as §2
# [43] = system: [Candida] zeylanoides; test: Antimicrobial activity against Candida zeylanoides by broth microdilution method; settings: Dujonia zeylanoides; outline: as §3
# [44] = system: Fennellia nivea; test: Antimicrobial activity against Aspergillus niveus by broth microdilution method; outline: as §2
# [45] = system: Rhodotorula mucilaginosa; test: Antimicrobial activity against Rhodotorula mucilaginosa by broth microdilution method; outline: as §4
structure (smiles),measurement,setting,value
C[C@@H](c1ncncc1F)[C@](O)(Cn1cncn1)c1ccc(F)cc1F [VORICONAZOLE],MIC50,[1],0.5 µg/mL
same,MIC90,[1],2 µg/mL
same,MIC50,[2],0.06 µg/mL
same,MIC90,[2],> 8 µg/mL
same,MIC50,[3],8 µg/mL
same,MIC90,[3],> 8 µg/mL
same,MIC50,[4],8 µg/mL
same,MIC90,[4],8 µg/mL
same,MIC50,[5],0.12 µg/mL
same,MIC90,[5],> 8 µg/mL
same,MIC50,[6],0.12 µg/mL
same,MIC90,[6],> 8 µg/mL
same,MIC50,[7],0.5 µg/mL
same,MIC90,[7],2 µg/mL
same,MIC50,[8],4 µg/mL
same,MIC90,[8],> 8 µg/mL
same,MIC50,[9],0.06 µg/mL
same,MIC90,[9],> 8 µg/mL
same,MIC50,[10],0.5 µg/mL
same,MIC90,[10],> 8 µg/mL
same,MIC50,[11],> 8 µg/mL
same,MIC90,[11],> 8 µg/mL
same,MIC50,[12],0.5 µg/mL
same,MIC90,[12],> 8 µg/mL
same,MIC50,[13],0.02 µg/mL
same,MIC90,[13],0.02 µg/mL
same,MIC50,[14],> 8 µg/mL
same,MIC90,[14],> 8 µg/mL
same,MIC50,[15],0.06 µg/mL
same,MIC90,[15],> 8 µg/mL
same,MIC50,[16],1 µg/mL
same,MIC90,[16],2 µg/mL
same,MIC50,[17],0.5 µg/mL
same,MIC90,[17],> 8 µg/mL
same,MIC50,[18],1 µg/mL
same,MIC90,[18],2 µg/mL
same,MIC50,[19],0.12 µg/mL
same,MIC90,[19],> 8 µg/mL
same,MIC50,[20],0.25 µg/mL
same,MIC90,[20],> 8 µg/mL
same,MIC50,[21],1 µg/mL
same,MIC90,[21],2 µg/mL
same,MIC50,[22],0.25 µg/mL
same,MIC90,[22],1 µg/mL
same,MIC50,[23],0.02 µg/mL
same,MIC90,[23],0.02 µg/mL
same,MIC50,[24],0.03 µg/mL
same,MIC90,[24],0.12 µg/mL
same,MIC50,[25],2 µg/mL
same,MIC90,[25],8 µg/mL
same,MIC50,[26],0.5 µg/mL
same,MIC90,[26],> 8 µg/mL
same,MIC50,[27],1 µg/mL
same,MIC90,[27],2 µg/mL
same,MIC50,[28],> 8 µg/mL
same,MIC90,[28],> 8 µg/mL
same,MIC50,[29],0.5 µg/mL
same,MIC90,[29],> 8 µg/mL
same,MIC50,[30],0.25 µg/mL
same,MIC90,[30],> 8 µg/mL
same,MIC50,[31],0.06 µg/mL
same,MIC90,[31],0.5 µg/mL
same,MIC50,[32],4 µg/mL
same,MIC90,[32],> 8 µg/mL
same,MIC50,[33],0.12 µg/mL
same,MIC90,[33],> 8 µg/mL
same,MIC50,[34],4 µg/mL
same,MIC90,[34],> 8 µg/mL
same,MIC50,[35],4 µg/mL
same,MIC90,[35],> 8 µg/mL
same,MIC50,[36],0.06 µg/mL
same,MIC90,[36],> 8 µg/mL
same,MIC50,[37],4 µg/mL
same,MIC90,[37],> 8 µg/mL
same,MIC50,[38],4 µg/mL
same,MIC90,[38],> 8 µg/mL
same,MIC50,[39],> 8 µg/mL
same,MIC90,[39],> 8 µg/mL
same,MIC50,[40],0.12 µg/mL
same,MIC90,[40],1 µg/mL
same,MIC50,[41],1 µg/mL
same,MIC90,[41],2 µg/mL
same,MIC50,[42],2 µg/mL
same,MIC90,[42],> 8 µg/mL
same,MIC50,[43],0.12 µg/mL
same,MIC90,[43],> 8 µg/mL
same,MIC50,[44],0.25 µg/mL
same,MIC90,[44],> 8 µg/mL
same,MIC50,[45],4 µg/mL
same,MIC90,[45],> 8 µg/mL
